1 substance from publication PMC4425738 (Journal of controlled release : official journal of the …, 2014) can be followed below.

The assay relates to Human adult epidermal keratinocytes. As to the kind of experiment: Cell internalization in vitro. The class given is cell-based. The method in brief:
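FITC-labelled peptide carrier (1, 4, 7 or 10 mg/mL in medium; 30 or 120 min) on keratinocytes seeded on poly-D-lysine glass dishes, grown 24 h in supplemented EpiLife at 37 °C, 5% CO2. Free-carrier arm: 0.1 mg/mL labelled peptide, 15 min, ± 10 mg/mL unlabelled carrier. Medium-only control. Hoechst 33342 nuclear stain, Trolox-HBSS washes, ethidium bromide to exclude dead cells, then confocal imaging. Mean ± SD.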

With “FITC-AC-TGSTQHQ-CG, Disulfide Bridge 2–10 (disulfide) [FITC-SPACE peptide]”, the “increase of uptake by addition of free SPACE peptide” value (15 min, 0.1 mg/mL FITC-SPACE peptide with vs without 10 mg/mL unlabeled SPACE peptide, mean ± SD n=3) turned out to be 3.9±1.5 fold. In addition, the intracellular localization entry by setting is: (15 min, 0.1 mg/mL, absence of excess free SPACE peptide) “localized primarily in punctate spots”; (15 min, 0.1 mg/mL, with 10 mg/mL free SPACE peptide) “cytoplasmic localization”; (120 min, concentrations of 1–4 mg/mL) “punctate fluorescent spots”; (120 min, higher concentrations (7, 10 mg/mL)) “diffused throughout the cytoplasm”.
